≈ marks a conversion by molar mass, not a printed value. Calls of active or inactive are those of the source. The rule behind the calls is not given here.
Legend:
[1] = Cytotoxicity against human BCA1 cells; type: functional; details: read-out: ED50 (the source's name)
[2] = test system: HT-1080; assay: Cytotoxicity against human HT1080 cells; type: functional; details: read-out: ED50 (the source's name)
[3] = test system: Lu1; assay: Cytotoxicity against human Lu1 cells; type: functional; details: read-out: ED50 (the source's name)
[4] = Cytotoxicity against human MEL-2 cells; type: functional; details: MEL2, read-out: ED50 (the source's name)
[5] = Cytotoxicity against human Col1 cells; type: functional; details: read-out: ED50 (the source's name)
[6] = test system: KB; assay: Cytotoxicity against human KB cells; type: functional; details: read-out: ED50 (the source's name)
[7] = test system: KB; assay: Cytotoxicity against vinblastine-sensitive human KB cells; type: functional; details: read-out: ED50 (the source's name)
[8] = test system: KB; assay: Cytotoxicity against vinblastine-resistant human KB cells; type: functional; details: read-out: ED50 (the source's name)
In short: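 The vinblastine-resistant KB-V1 line was tested both with and without added vinblastine in the cultured tumour-cell cytotoxicity panel. Results are reported as ED50.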

[9] = test system: P388; assay: Cytotoxicity against mouse P388 cells; type: functional; details: read-out: ED50 (the source's name)
[10] = test system: A-431; assay: Cytotoxicity against human A431 cells; type: functional; details: read-out: ED50 (the source's name)
[11] = test system: LNCaP; assay: Cytotoxicity against human LNCAP cells; type: functional; details: read-out: ED50 (the source's name)
[12] = test system: ZR-75-1; assay: Cytotoxicity against human ZR-75-1 cells; type: functional; details: read-out: ED50 (the source's name)
[13] = Cytotoxicity against human U373 cells; type: functional, U-373MG ATCC; details: U373 MG, read-out: ED50 (the source's name)
[14] = test system: Escherichia coli; assay: Antimicrobial activity against Escherichia coli at 10 ug; type: functional, organism-based
In short: (§1)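 Direct bioautography: each compound is spotted onto TLC plates and the solvent evaporated. The test organism is then grown directly on the plate. Growth inhibition is scored at the spot as active (+) or very active (++). Where a number is given, it is the radius in mm of the inhibition zone around the spot.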

[15] = test system: Escherichia coli; assay: Antimicrobial activity against Escherichia coli at 5 ug; type: functional, organism-based; in short: as §1
[16] = test system: Escherichia coli; assay: Antimicrobial activity against Escherichia coli at 1 ug; type: functional, organism-based; in short: as §1
[17] = test system: Escherichia coli; assay: Antimicrobial activity against Escherichia coli at 0.1 ug; type: functional, organism-based; in short: as §1
[18] = test system: Micrococcus luteus; assay: Antimicrobial activity against Micrococcus luteus at 10 ug; type: functional, organism-based; in short: as §1
[19] = test system: Micrococcus luteus; assay: Antimicrobial activity against Micrococcus luteus at 5 ug; type: functional, organism-based; in short: as §1
[20] = test system: Micrococcus luteus; assay: Antimicrobial activity against Micrococcus luteus at 1 ug; type: functional, organism-based; in short: as §1
[21] = test system: Micrococcus luteus; assay: Antimicrobial activity against Micrococcus luteus at 0.1 ug; type: functional, organism-based; in short: as §1
[22] = test system: Bacillus subtilis; assay: Antimicrobial activity against Bacillus subtilis at 10 ug; type: functional, organism-based; in short: as §1
[23] = test system: Bacillus subtilis; assay: Antimicrobial activity against Bacillus subtilis at 5 ug; type: functional, organism-based; in short: as §1
[24] = test system: Bacillus subtilis; assay: Antimicrobial activity against Bacillus subtilis at 1 ug; type: functional, organism-based; in short: as §1
[25] = test system: Penicillium oxalicum; assay: Antimicrobial activity against Penicillium oxalicum at 10 ug; type: functional; details: for zone of inhibition at 10 µg/disc: read-out: IZ; in short: as §1
[26] = test system: Penicillium oxalicum; assay: Antimicrobial activity against Penicillium oxalicum at 5 ug; type: functional; details: for zone of inhibition at 5 µg/disc: read-out: IZ; in short: as §1
[27] = test system: Penicillium oxalicum; assay: Antimicrobial activity against Penicillium oxalicum at 1 ug; type: functional; details: for zone of inhibition at 1 µg/disc: read-out: IZ; in short: as §1
[28] = test system: Plasmodium falciparum; assay: Antimalarial activity against chloroquine-sensitive Plasmodium falciparum D6 at 10 ug/ml; type: functional
[29] = test system: Penicillium oxalicum; assay: Antimicrobial activity against Penicillium oxalicum at 0.1 ug; type: functional; details: for zone of inhibition at 0.1 µg/disc: read-out: IZ; in short: as §1
[30] = Inhibition of PKC
[31] = test system: Monocyte; assay: Inhibition of LPS-stimulated IL1 production in human monocytes; type: functional, cell-based
[32] = test system: Penicillium oxalicum; assay: Antimicrobial activity against Penicillium oxalicum at 0.01 ug; type: functional; in short: as §1
[33] = test system: Monocyte; assay: Inhibition of IL1 biosynthesis in human monocytes; type: functional, cell-based
[34] = test system: Bacillus subtilis; assay: Antimicrobial activity against Bacillus subtilis at 0.1 ug; type: functional, organism-based; in short: as §1
[35] = molecular target: Human immunodeficiency virus type 1 reverse transcriptase (Human immunodeficiency virus 1) (UniProt Q72547); assay: Inhibition of HIV1 RT at 200 uM
In short: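 HIV-1 reverse transcriptase inhibition was measured in an ELISA-based system.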

[36] = Inhibition of TK assessed as residual activity at 200 ug/ml
In short: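 The enzyme was tyrosine kinase p56lck, with test compounds at 200 μg/mL. The read-out is the remaining enzyme activity.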

[37] = test system: Mycobacterium tuberculosis; assay: Antimycobacterial activity against Mycobacterium tuberculosis at 128 uM; type: functional, organism-based
[38] = test system: Mycobacterium avium; assay: Antimycobacterial activity against Mycobacterium avium at 128 uM; type: functional, organism-based
[39] = test system: Penicillium oxalicum; assay: Antimicrobial activity against Penicillium oxalicum at 0.8 ug; type: functional; details: read-out: IZ; in short: as §1
[40] = test system: Penicillium oxalicum; assay: Antimicrobial activity against Penicillium oxalicum at 1.6 ug; type: functional; details: read-out: IZ; in short: as §1

SMILES | EC50 [3] [µg/mL] | EC50 [6] [µg/mL] | EC50 [7] [µg/mL] | EC50 [8] [µg/mL] | EC50 [11] [µg/mL] | EC50 [12] [µg/mL] | Activity [14] | Activity [15] | Activity [16] | Activity [17] | Activity [18] | Activity [19] | Activity [20] | Activity [21] | Activity [22] | Activity [23] | Activity [24] | zone of inhibition at 10 µg/disc [25] [mm] | zone of inhibition at 5 µg/disc [26] [mm] | Activity [28] [%] | also measured
CCCCC1=C(Br)/C(=C/Br)OC1=O | > 20 | > 20 | > 20 | > 20 | 7.3 (≈ 23.5 µM) | 10.2 (≈ 32.9 µM) | Active | inactive | inactive | inactive | Active | Active | Active | inactive | Active | inactive | inactive | 3 | 3 | >50 | EC50 [1]: 9.8 µg/mL (≈ 31.6 µM); EC50 [2]: 2.2 µg/mL (≈ 7.1 µM); EC50 [4]: 5.3 µg/mL (≈ 17.1 µM); EC50 [5]: > 20 µg/mL; EC50 [9]: > 5 µg/mL; EC50 [10]: > 20 µg/mL; EC50 [13]: 10 µg/mL (≈ 32.3 µM); Activity [27]: inactive
CCCCC1=C(Br)C(=C(Br)Br)OC1=O | – | > 20 | > 20 | > 20 | 9.3 (≈ 23.9 µM) | 8.6 (≈ 22.1 µM) | Active | Active | inactive | inactive | Active | Active | inactive | – | Active | Active | inactive | 11 | 13 | >50 | EC50 [1]: 6.4 µg/mL (≈ 16.5 µM); EC50 [2]: > 20 µg/mL; EC50 [4]: 4.2 µg/mL (≈ 10.8 µM); EC50 [5]: 12.4 µg/mL (≈ 31.9 µM); EC50 [9]: > 5 µg/mL; EC50 [10]: 10.5 µg/mL (≈ 27 µM); EC50 [13]: > 20 µg/mL; zone of inhibition at 1 µg/disc [27]: 8 mm; zone of inhibition at 0.1 µg/disc [29]: 1 mm; IC50 [30]: ≥ 200 µM; IC50 [31]: 1800 nM; Activity [32]: inactive; IC50 [33]: 3000 nM
CCCCCCC(=O)C(Br)=C(Br)Br | > 20 | > 20 | > 20 | > 20 | > 20 | > 20 | inactive | inactive | inactive | inactive | Active | Active | inactive | – | inactive | inactive | inactive | 10 | 5 | >50 | EC50 [1]: > 20 µg/mL; EC50 [2]: > 20 µg/mL; EC50 [4]: > 20 µg/mL; EC50 [5]: > 20 µg/mL; EC50 [9]: > 5 µg/mL; EC50 [10]: > 20 µg/mL; EC50 [13]: > 20 µg/mL; Activity [27]: inactive; IC50 [30]: ≥ 200 µM
CCC[C@@H](O)C1=C(Br)/C(=C/Br)OC1=O | 0.3 (≈ 0.92 µM) | 0.4 (≈ 1.23 µM) | 3.4 (≈ 10.4 µM) | 0.1 (≈ 0.307 µM) | 0.2 (≈ 0.614 µM) | < 0.1 | Active | Active | Active | – | Active | Active | Active | inactive | Active | Active | Active | 27 | 26 | >50 | Activity [34]: Active; zone of inhibition at 1 µg/disc [27]: 20 mm; zone of inhibition at 0.1 µg/disc [29]: 6 mm; Activity [35]: inactive; IC50 [30]: 76 µM; Activity [36]: 3.4%; IC50 [31]: 600 nM; Activity [37]: inactive; IC50 [38]: 350 µM; Activity [32]: inactive; IC50 [33]: 1500 nM
CCC[C@@H](OC(C)=O)C1=C(Br)/C(=C/Br)OC1=O | 1.7 (≈ 4.62 µM) | 0.8 (≈ 2.17 µM) | 2.1 (≈ 5.71 µM) | 1 (≈ 2.72 µM) | 0.5 (≈ 1.36 µM) | 1.6 (≈ 4.35 µM) | Active | inactive | inactive | inactive | Active | Active | Active | inactive | Active | Active | Active | 16 | 15 | >50 | zone of inhibition at 1 µg/disc [27]: 11 mm; zone of inhibition at 0.1 µg/disc [29]: 7 mm; Activity [35]: inactive; IC50 [30]: 67 µM; IC50 [31]: 1300 nM; Activity [37]: inactive; IC50 [38]: 350 µM; Activity [32]: inactive; IC50 [33]: 3000 nM
Clc1ccc(COC(Cn2ccnc2)c2ccc(Cl)cc2Cl)c(Cl)c1 (centres undefined) [MICONAZOLE] | – | – | – | – | – | – | – | – | – | – | – | – | – | – | – | – | – | – | – | – | zone of inhibition at 0.8 µg/disc [39]: 3 mm; zone of inhibition at 1.6 µg/disc [40]: 5 mm
CCC[C@@H](OC(C)=O)C1=C(Br)[C@@](CI)(OC)OC1=O | > 20 | 2.4 (≈ 5.37 µM) | 4.1 (≈ 9.17 µM) | 7.1 (≈ 15.9 µM) | 12.9 (≈ 28.9 µM) | 7.9 (≈ 17.7 µM) | inactive | inactive | inactive | inactive | Active | Active | inactive | inactive | inactive | inactive | inactive | – | – | >50 | Activity [34]: inactive; Activity [25]: inactive; Activity [26]: inactive; Activity [27]: inactive; Activity [29]: inactive; Activity [35]: inactive; Activity [37]: inactive; IC50 [38]: 350 µM
